Results from ChEMBL document CHEMBL1156677, “Oxoisoaporphine alkaloid derivatives: synthesis, DNA binding affinity and cytotoxicity” (Eur J Med Chem, 2008).
pIC50: −log10 of the molar value.

Legend:
Type in all cases: functional, cell-based
NCI-H460 = test: Cytotoxicity against human NCI-H460 cells after 48 hrs by MTT assay; conditions: NCI-H460, 48 h
In short: (§1)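 Cells in exponential growth were trypsinised, centrifuged at 180 × g for 3 min, resuspended at 5 × 10^4 cells/ml and seeded. After 48 h drug exposure, MTT (1 mg/mL) added for 4 h. Formazan dissolved in DMSO, OD read at 570 nm. Each dose run in triplicate. IC50 derived from mean OD and reported as the mean of three independent assays.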

HepG2 = test: Cytotoxicity against human HepG2 cells after 48 hrs by MTT assay; conditions: HepG2, 48 h; in short: as §1
MCF7 = test: Cytotoxicity against human MCF7 cells after 48 hrs by MTT assay; conditions: MCF7, 48 h; in short: as §1

In the case of `CN(C)CCCC(=O)Nc1ccc2c(c1)C(=O)c1cccc3ccnc-2c13`, the pIC50 (NCI-H460) was 4.71, the pIC50 (HepG2) was 4.53 and the pIC50 (MCF7) was 4.94.
Work on `O=C(CN1CCCC1)Nc1ccc2c(c1)C(=O)c1cccc3ccnc-2c13` yielded a pIC50 (NCI-H460) of 5.68, a pIC50 (HepG2) of 5.09 and a pIC50 (MCF7) of 4.93.
Work on `CN(C)CCC(=O)Nc1ccc2c(c1)C(=O)c1cccc3ccnc-2c13` yielded a pIC50 (NCI-H460) of 5.17, a pIC50 (HepG2) of 5.11 and a pIC50 (MCF7) of 5.04.
`O=C(CCN1CCCCC1)Nc1ccc2c(c1)C(=O)c1cccc3ccnc-2c13` showed a pIC50 (NCI-H460) of 5.37, a pIC50 (HepG2) of 5.20 and a pIC50 (MCF7) of 5.29.
Work on `CCN(CC)CCC(=O)Nc1ccc2c(c1)C(=O)c1cccc3ccnc-2c13` yielded a pIC50 (NCI-H460) of 5.30, a pIC50 (HepG2) of 4.92 and a pIC50 (MCF7) of 4.90.
With `O=C(CCN1CCCC1)Nc1ccc2c(c1)C(=O)c1cccc3ccnc-2c13` the pIC50 (NCI-H460) was 4.78, the pIC50 (HepG2) was 5.09 and the pIC50 (MCF7) was 5.10.
With `CN(C)CCNCCC(=O)Nc1ccc2c(c1)C(=O)c1cccc3ccnc-2c13` the pIC50 (NCI-H460) was 4.52, the pIC50 (HepG2) was 4.68 and the pIC50 (MCF7) was 4.55.
For `CN(C)CC(=O)Nc1ccc2c(c1)C(=O)c1cccc3ccnc-2c13`, the pIC50 (NCI-H460) was 5.04, the pIC50 (HepG2) was 5.01 and the pIC50 (MCF7) was 4.76.
In the case of `O=C1c2ccccc2-c2nccc3cccc1c23`, the pIC50 (HepG2) was under 4.00 and the pIC50 (MCF7) was under 4.00.
With `O=C(CCCN1CCCC1)Nc1ccc2c(c1)C(=O)c1cccc3ccnc-2c13` the pIC50 (NCI-H460) was 5.04, the pIC50 (HepG2) was 4.89 and the pIC50 (MCF7) was 4.56.
`O=C(CCNCCO)Nc1ccc2c(c1)C(=O)c1cccc3ccnc-2c13` was tested, and the pIC50 (NCI-H460) was 5.63, the pIC50 (HepG2) was 5.41 and the pIC50 (MCF7) was 5.37.
With `Nc1ccc2c(c1)C(=O)c1cccc3ccnc-2c13` the pIC50 (NCI-H460) was 4.45, the pIC50 (HepG2) was 4.71 and the pIC50 (MCF7) was 4.69.
